The target in experiment [1] is Cannabinoid receptor 1 (Homo sapiens, UniProt P21554). Put plainly: Agonist activity at human CB1 receptor expressed in CHO cells coexpressing Galpha16 assessed as reduction in forsklin-induced cAMP production incubated for 30 mins by cAMP Hunter assay based […] analysis. The conditions noted are these: read-out: EC50. In kind it is cell-based. The gist of the method: (§1)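 CHO cells expressing human CB1 or CB2 with Gα16, seeded overnight at 37 °C. Test compounds in stimulation buffer with 1 mM IBMX, 0.25% BSA and forskolin, 30 min at 37 °C. Cells lysed, cAMP read by enzyme fragment complementation chemiluminescence kit. Triplicate per dilution. Efficacy relative to CP-55940 reference run twice per plate. EC50 from means.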
Chain of Cannabinoid receptor 1 (P21554 whole entry, the tested form may be a part): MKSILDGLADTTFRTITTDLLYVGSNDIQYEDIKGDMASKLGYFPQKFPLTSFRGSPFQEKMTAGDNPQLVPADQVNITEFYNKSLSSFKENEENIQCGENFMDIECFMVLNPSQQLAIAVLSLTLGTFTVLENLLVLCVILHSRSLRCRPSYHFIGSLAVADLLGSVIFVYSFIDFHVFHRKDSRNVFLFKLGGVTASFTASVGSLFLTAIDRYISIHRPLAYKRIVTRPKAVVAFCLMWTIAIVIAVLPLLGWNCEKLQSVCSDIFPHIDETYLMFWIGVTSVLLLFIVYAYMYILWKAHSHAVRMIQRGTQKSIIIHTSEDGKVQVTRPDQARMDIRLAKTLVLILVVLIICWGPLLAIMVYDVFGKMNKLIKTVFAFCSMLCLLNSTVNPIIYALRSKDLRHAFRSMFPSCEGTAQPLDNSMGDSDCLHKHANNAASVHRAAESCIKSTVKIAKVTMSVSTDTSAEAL
In general terms: cAMP levels reflect the balance of adenylyl cyclase and phosphodiesterase activity.

For experiment [2], the target named is Cannabinoid receptor 2 (Homo sapiens, UniProt P34972). Description: Agonist activity at human CB2 receptor expressed in CHO cells coexpressing Galpha16 assessed as reduction in forsklin-induced cAMP production incubated for 30 mins by cAMP Hunter assay based […] analysis. The class given is functional, cell-based. The conditions noted are these: read-out: EC50. A digest of the protocol: as §1
Chain of Cannabinoid receptor 2 (P34972 whole entry): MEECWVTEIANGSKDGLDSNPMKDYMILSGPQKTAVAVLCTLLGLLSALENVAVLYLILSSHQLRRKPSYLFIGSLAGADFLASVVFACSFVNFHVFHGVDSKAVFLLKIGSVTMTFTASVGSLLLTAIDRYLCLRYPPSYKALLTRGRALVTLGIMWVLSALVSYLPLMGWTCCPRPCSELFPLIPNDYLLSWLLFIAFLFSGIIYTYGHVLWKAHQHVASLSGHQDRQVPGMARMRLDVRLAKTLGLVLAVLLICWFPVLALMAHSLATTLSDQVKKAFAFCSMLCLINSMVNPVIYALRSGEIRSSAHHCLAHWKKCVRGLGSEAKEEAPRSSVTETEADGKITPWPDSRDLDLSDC

The test system of experiment [3] is Rattus norvegicus. Put plainly: Antiinflammatory hyperalgesic activity against complete freund's adjuvant-induced mechanical hyperalgesic Sprague-Dawley rat model assessed as increase in paw withdraw latency at 10 mg/kg, ip pretreated with CFA for 24 hrs followed by compound administration and measured at 1 hr to 9 hrs by analgesiometer analysis. In kind it is functional, organism-based. The gist of the method: (§2)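 Male Sprague-Dawley rats, 180–200 g. Baseline mechanical paw withdrawal threshold taken with analgesiometer pressure on left hind paw, cut-off 250 g, endpoint complete withdrawal. Intraplantar 50% CFA (50 µL in 0.9% saline) under isoflurane. At 24 h, pre-drug threshold, then single i.p. dose of 0.0025–10 mg kg-1, antagonist combination or vehicle (2 mL kg-1). Thresholds read 1–24 h after dosing. % reversal = (post − pre)/(baseline − pre) × 100.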

Experiment [4] relates to Rattus norvegicus. Description: Antiinflammatory hyperalgesic activity against complete freund's adjuvant-induced mechanical hyperalgesic Sprague-Dawley rat model assessed as paw withdraw latency at 10 mg/kg, ip pretreated with CFA for 24 hrs followed by compound administration and measured at 24 hrs by analgesiometer analysis. The class given is functional, organism-based. The gist of the method:
as §2

Experiment [5] concerns Rattus norvegicus. Put plainly: Antiinflammatory hyperalgesic activity against complete freund's adjuvant-induced mechanical hyperalgesic Sprague-Dawley rat model assessed as decrease in IL-1 beta production in paw skin at 10 mg/kg, ip pretreated with CFA for 24 hrs followed by compound administration and measured after 1 hr by ELISA relative to control. In kind it is functional. The gist of the method:
(§3)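 Male Sprague-Dawley rats, 180–200 g, isoflurane anaesthesia. Left hind paw given intraplantar 50% CFA (50 µL in 0.9% saline), or saline. At 24 h, single i.p. dose of drug, antagonist, combination or vehicle (2 mL kg-1). 1 h after dosing, paw skin taken and homogenised in ice-cold buffer with protease inhibitor, then centrifuged. IL-1β, IL-6 and TNF-α in supernatant by ELISA. n = 6, one-way ANOVA with Tukey test.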

For experiment [6], the system named is Rattus norvegicus. Description: Antiinflammatory hyperalgesic activity against complete freund's adjuvant-induced mechanical hyperalgesic Sprague-Dawley rat model assessed as decrease in IL-6 production in paw skin at 10 mg/kg, ip pretreated with CFA for 24 hrs followed by compound administration and measured after 1 hr by ELISA relative to control. The class given is functional. The gist of the method: as §3
On the technique in general: In an ELISA, binding on a coated surface is turned into a signal by an enzyme label.

In experiment [7] the test system is Rattus norvegicus. Description: Antiinflammatory hyperalgesic activity against complete freund's adjuvant-induced mechanical hyperalgesic Sprague-Dawley rat model assessed as decrease in TNF alpha production in paw skin at 10 mg/kg, ip pretreated with CFA for 24 hrs followed by compound administration and measured after 1 hr by ELISA relative to control. The class given is functional. The gist of the method: as §3

A short description of experiment [8]: Selectivity ratio of EC50 for human CB1 receptor expressed in CHO cells coexpressing Galpha16 to EC50 for human CB2 receptor expressed in CHO cells coexpressing Galpha16. The gist of the method: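 Ratio of EC50 values from the CB1 and CB2 cAMP assays in CHO-Gα16 cells: 30 min compound exposure at 37 °C with 1 mM IBMX and forskolin, chemiluminescent cAMP read-out, triplicates.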

The text below walks through data of ChEMBL document CHEMBL4373651, “Indole compounds with N-ethyl morpholine moieties as CB2 receptor agonists for anti-inflammatory management of pain: synthesis and biological evaluation” (Medchemcomm, 2019).

Activity calls are given as the source filed them.

For the molecule `COc1ccc2c(c1)c(CCN1CCOCC1)c(C)n2C(=O)c1cccc(Cl)c1Cl`, the EC50 (in general, the concentration that produces a half-maximal response) in experiment [1] was 16.1 µM; in experiment [2], 0.0507 µM. The result in experiment [3] was Active. The result in experiment [4] was inactive. Besides, the “fold change (FC)” value in experiment [5] is recorded as 1.4; in experiment [6], 2.5; in experiment [7], 1.6. Moreover, the “Ratio EC50” value in experiment [8] is given as over 1000.
